Measured values reported in PubChem BioAssay AID623895 (Broad Institute, 2012).
The source made the active and inactive calls.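 The calls were made as follows: active = compounds with an ATP-loss curve whose half-maximal dose stays within twice the top dose, in every run; inconclusive = mixed run calls, weak flat effects or poor fits; inactive = the rest, including opposite-direction effects.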

Test system: not listed separately
Test: cytotoxicity in ldlA[mSR-BI] CHO cells, dose response, cytotoxicity control for SR-BI HDL uptake inhibitor project, cell-based, 24 h, ATP luminescence, dry powder, set 6 (AID 623895)
Details: ldlA[mSR-BI] CHO cells viability, ATP luminescence, 24 h; at 35 µM (top of the series)
Summary of the method: (§1)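 Material: ldlA[mSR-BI] cells; Input: 4,000 cells per well; Measured by: cell Titer Glo luminescence reporting cellular ATP; Schedule: 24 h at 37 °C, read after 10 min; Dosing: Eight-point compound dose series.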

Structure (SMILES)	activity change, negative = cytotoxicity
CNC[C@@H]1Oc2ccc(NC(=O)Cc3cn(C)c4ccccc34)cc2C(=O)N([C@H](C)CO)C[C@H]1C	14.8% (inactive)
C[C@@H]1CN([C@H](C)CO)C(=O)c2cc(NC(=O)Nc3ccccc3)ccc2O[C@H]1CN(C)S(=O)(=O)c1ccc(Cl)cc1	-34.8% (inactive)
Cc1noc(C)c1NC(=O)N(C)C[C@@H]1Oc2ccc(NC(=O)Cc3cn(C)c4ccccc34)cc2C(=O)N([C@H](C)CO)C[C@H]1C	10.5% (inactive)
C[C@H](C(=O)NC1CCCC1)N(C(=O)Cn1nnc(-c2ccc3c(c2)OCO3)n1)C1CCCCC1	-16.5% (inactive)
C[C@@H]1CN([C@H](C)CO)C(=O)c2cc(NC(=O)Cc3cn(C)c4ccccc34)ccc2O[C@H]1CN(C)S(=O)(=O)c1cn(C)cn1	-6.33% (inactive)
C[C@@H]1CN([C@H](C)CO)C(=O)c2cc(NC(=O)C3CCCCC3)ccc2O[C@H]1CN(C)C(=O)c1ccc(Cl)cc1	-24.6% (inactive)
Cc1ccccc1-c1ccc2c(c1)O[C@H](CN(C)C(=O)Nc1ccc(F)cc1)[C@H](C)CN([C@H](C)CO)S2(=O)=O	-28.5% (inactive)
C[C@@H]1CN([C@H](C)CO)C(=O)c2cc(NC(=O)C3CCCCC3)ccc2O[C@H]1CN(C)S(=O)(=O)c1ccc(Cl)cc1	-30.6% (inactive)
C[C@@H]1CN([C@@H](C)CO)C(=O)c2cc(NC(=O)NC3CCCCC3)ccc2O[C@H]1CN(C)Cc1ccncc1	5.45% (inactive)
C[C@@H]1CN([C@H](C)CO)C(=O)c2cc(NC(=O)Cc3cn(C)c4ccccc34)ccc2O[C@H]1CN(C)Cc1ccc2c(c1)OCO2	-15% (inactive)
CO[C@H]1CN(C)C(=O)c2cc(NC(=O)c3ccccc3F)ccc2OC[C@@H](C)N(C(C)=O)C[C@@H]1C	1.07% (inactive)
C[C@@H]1CN([C@H](C)CO)C(=O)c2cc(NC(=O)Cc3cn(C)c4ccccc34)ccc2O[C@H]1CN(C)C(=O)NC1CCCCC1	5.85% (inactive)

Test system: ldlA[mSR-BI] CHO cells viability, ATP luminescence, 24 h
Test: as above
Details: not given
Summary of the method: as §1

Structure (SMILES)	AC50
COc1c(NC(=O)C(=O)c2ccc(OCCN3CCOCC3)c3ccccc23)cc(C(C)(C)C)cc1NS(C)(=O)=O	34.3 µM
C[C@@H]1CN([C@H](C)CN(C)C)C(=O)c2cc(NC(=O)Cc3cn(C)c4ccccc34)ccc2O[C@H]1CN(C)S(=O)(=O)c1ccc(Cl)cc1	15.3 µM
CCCCCCC1CCC/C1=N\NC(N)=S (stereo not given)	3.81 µM
